Measured values of several laboratories.
JAK2 JH1: Tyrosine-protein kinase JAK2, JH1 (JAK2, Homo sapiens, UniProt O60674)
JAK2: Tyrosine-protein kinase JAK2 (JAK2, Homo sapiens, UniProt O60674)

SMILES	target	assay	conditions	measurement	value
C[C@H]1CCN(c2nccc(-c3cnn4ncccc34)n2)C1	JAK2 JH1	cell-free assay	1 µM	remaining signal	70%
Cc1ccc(NC(=O)c2ccc(C)c(C(F)(F)F)c2)cc1C#Cc1nn(C2CCC(O)CC2)c2ncnc(N)c12 (stereo not shown)	JAK2	cell-free assay	10 µM	remaining signal	64%
CC(=O)N1CCC(c2ccc(C(=O)NC(=N)N)cc2C(F)(F)F)CC1	JAK2 JH1	cell-free assay, competition with immobilised ligand	1 µM	remaining binding	100%
FC(F)(F)Oc1cccc(-c2cnc3ccc(-c4ccncc4)nn23)c1	JAK2	enzyme activity, inhibitor, radiometric	5 µM	activity vs control	72%
COc1cc2ncnc(Nc3ccc(Oc4ccccc4)cc3C)c2cc1OC	JAK2	enzyme activity, inhibitor	1 µM	inhibition	-6%
O=C1Nc2ccc(Cl)cc2C1=Cc1cc(Cl)c(O)c(Cl)c1	JAK2	cell-free assay	0.5 µM	remaining signal	91.1%
FC(F)c1nc2ccccc2n1-c1nc(N2CCOCC2)nc(N2CCOCC2)n1	JAK2	enzyme activity, inhibitor	10 µM	remaining activity	79%
Cc1nn(CC(F)(F)F)cc1Nc1ncc(C2CC2)c(NCCc2c[nH]cn2)n1	JAK2	enzyme activity, inhibitor, radiometric	1 µM	remaining activity	123%
CCOC(=O)c1cc2cc(-c3cc(C(=O)NCc4ccc(C(=O)O)cc4)nn3C)ccc2[nH]1	JAK2 JH1	cell-free assay, competition with immobilised ligand	0.1 µM	remaining binding	95%
COc1cc2ncnc(Nc3ccc(Oc4ccccc4)c(C)c3C)c2cc1OC	Tyrosine-protein kinase JAK2, JH1 (JAK2, Homo sapiens, UniProt O60674, V617F)	enzyme activity, inhibitor	1 µM	inhibition	-4%
Cc1nn(CC(F)(F)F)cc1Nc1nccc(NCCc2cnc[nH]2)n1	JAK2	enzyme activity, inhibitor, radiometric	1 µM	remaining activity	89%
CN([C@@H]1CCc2c(CC(=O)O)c3cc(S(C)(=O)=O)ccc3n2C1)S(=O)(=O)c1ccc(F)cc1	JAK2 JH1	cell-free assay, competition with immobilised ligand	1 µM	remaining binding	100%
N#CCCc1ccc2c(c1)-c1[nH]c3ccc([N+](=O)[O-])cc3c1CC(=O)N2	JAK2	cell-free assay	0.5 µM	remaining signal	93%
Cc1nn(CC(F)(F)F)cc1Nc1nccc(NCc2ccc(S(N)(=O)=O)cc2)n1	JAK2	enzyme activity, inhibitor, radiometric	1 µM	remaining activity	95%
CCS(=O)(=O)c1cc2cc(C[C@@](O)(CC(C)(C)c3ccc(F)cc3C(N)=O)C(F)(F)F)[nH]c2cn1	JAK2 JH1	cell-free assay, competition with immobilised ligand	1 µM	remaining binding	100%
COc1cc(Nc2cnc(C#N)c(O[C@H](C)CN(C)C)n2)ncc1-c1cnn(C)c1	JAK2	enzyme activity, inhibitor, radiometric	1 µM	remaining activity	71%
CS(=O)(=O)Nc1cccc(-c2csc(NC(=O)CSc3nc4nccnc4c(=O)n3CCc3ccccc3)n2)c1	JAK2	enzyme activity, inhibitor	10 µM	inhibition	-7%
O=C1CCc2cc(Nc3cc(OC4CCOCC4)c([N+](=O)[O-])cc3Cl)ccc2N1	JAK2 JH1	cell-free assay, competition with immobilised ligand	1 µM	remaining binding	100%
Cc1cc(NC(=O)c2cccc3cc(-c4cccc5[nH]nc(N)c45)ccc23)ccc1F	JAK2	enzyme activity, inhibitor	0.1 µM	activity vs control	78%
